Results published in ChEMBL document CHEMBL1255468 (Antimicrob Agents Chemother, 2010).
Active and inactive are the calls of the source. The calls are words filed in the database; no cut-off is given here.

Assays:
Trypanosoma cruzi [1] = test: Antitrypanosomal activity against Trypanosoma cruzi Y infected in mouse assessed as decrease in parasitemia in blood at 200 mg/kg, po upto 40 days post infection; format: functional
Method in brief: (§1)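 Male Swiss mice (6–8 weeks, 18–20 g), 8–10 per group, infected i.p. with 10^4 bloodstream trypomastigotes (Y strain). On dpi 5, a single 200 mg/kg oral gavage dose was given in water with 10% Tween-80. Parasitemia was counted daily from dpi 6 to 21 by the Pizzi-Brener method. Body weight was recorded weekly. Mortality was recorded daily, and cumulative mortality at 40 dpi and M50 were calculated.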

Trypanosoma cruzi [2] = test: Antitrypanosomal activity against Trypanosoma cruzi Y infected in mouse assessed as decrease in mouse mortality at 200 mg/kg, po upto 40 days post infection; format: functional, organism-based; parameters: dose 200 mg/kg; method in brief: as §1
Trypanosoma cruzi [3] = test: Antitrypanosomal activity against Trypanosoma cruzi infected in mouse assessed as reduction in inflammatory foci in cardiac muscle at 100 mg/kg, po after 6 days post infection; format: functional, organism-based; parameters: dose 100 mg/kg; conditions: Muscle tissue
Method in brief: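 Infected mice were dosed by gavage at 100 mg/kg daily for 10 days from dpi 6. Two mice per group were euthanized at 14 dpi. Paraffin heart sections were stained with hematoxylin-eosin. Under a 40× objective, parasite nests and inflammatory foci (≥10 mononuclear cells) were counted per mm2 over 30 fields.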

Trypanosoma cruzi [4] = test: Antitrypanosomal activity against Trypanosoma cruzi amastigotes infected in mouse peritoneal macrophages assessed as inhibition of infection after 4 day; format: functional, organism-based; conditions: 96 h
Method in brief: (§2)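 Swiss mouse peritoneal macrophages (3 × 10^5/well) were plated for 24 h, then infected with Y-strain trypomastigotes (10:1) in DMEM with 10% FCS for 3 h. Free parasites were washed off, and compounds were added at 2.5–30 µM final for 1–4 days. Cells were fixed in Bouin's solution and stained with Giemsa. Percent infection and endocytic index (parasites/100 cells) were counted, and IC50 was derived. Three independent experiments.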

Trypanosoma cruzi [5] = test: Antitrypanosomal activity against Trypanosoma cruzi trypomastigotes assessed as shortening of flagellum at 11.6 uM after 24 hrs by scanning electron microscopy; format: functional, organism-based
Method in brief: (§3)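 Trypomastigotes (5 × 10^6/ml) were treated for 24 h and adhered to poly-L-lysine coverslips. They were fixed in 2.5% glutaraldehyde in 0.1 M cacodylate (pH 7.2) for 40 min and postfixed for 30 min in 1% OsO4, 0.8% ferricyanide and 2.5 mM CaCl2. Samples were acetone-dehydrated, critical-point dried, gold-coated (20 nm) and examined by scanning EM.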

Mus musculus [6] = test: Toxicity in mouse assessed as GPT level in blood at 400 mg/kg, po after 4 days; format: organism-based; parameters: dose 400 mg/kg, route oral; conditions: in vivo, 96 h
Method in brief: (§4)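 Uninfected male Swiss mice, 8–10 per group, received by gavage either a single 400 mg/kg dose or 10 doses of 100 mg/kg (vehicle water with 10% Tween-80). GOT, GPT and urea were measured directly in blood with the Reflotron system, and body weight was recorded. Single-dose toxicity was analyzed 4 days after treatment.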

Trypanosoma cruzi [7] = test: Antitrypanosomal activity against Trypanosoma cruzi amastigotes infected in mouse peritoneal macrophages assessed as endocytic index after 1 day; format: functional, organism-based; conditions: 24 h; method in brief: as §2
Trypanosoma cruzi [8] = test: Antitrypanosomal activity against Trypanosoma cruzi amastigotes infected in mouse embryo heart muscle cells assessed as endocytic index at 40 uM; format: functional, organism-based
Method in brief: (§5)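 Mouse embryo heart muscle cells (10^5/well) were plated on gelatin-coated coverslips and infected after 24 h with trypomastigotes at 10:1 parasite/host cell. After another 24 h, cultures were washed and exposed to compounds at 10–40 µM final. At intervals, cells were fixed in Bouin's solution and stained with Giemsa. Percent infection and endocytic index (parasites/100 cells) were counted, and IC50 was derived.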

Trypanosoma cruzi [9] = test: Antitrypanosomal activity against Trypanosoma cruzi amastigotes infected in mouse peritoneal macrophages assessed as inhibition of infection after 1 day; format: functional, organism-based; conditions: 24 h; method in brief: as §2
[10] = Cytotoxicity against swiss mouse HMC after 48 hrs by MTT assay; conditions: read-out: LC50
Method in brief: (§6)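 Uninfected host cells were exposed to compounds at 37°C for 2 days, with compound stocks in DMSO. Cells were Swiss mouse peritoneal macrophages or primary mouse embryo heart muscle cells (18-day embryos, trypsin/collagenase dissociated, gelatin-coated coverslips, DMEM with horse and fetal calf sera, chicken embryo extract). Viability was read by MTT at 490 nm to give LC50.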

Trypanosoma cruzi [11] = test: Antitrypanosomal activity against Trypanosoma cruzi amastigotes infected in mouse peritoneal macrophages assessed as endocytic index after 3 day; format: functional, organism-based; conditions: 72 h; method in brief: as §2
Trypanosoma cruzi [12] = test: Antitrypanosomal activity against Trypanosoma cruzi amastigotes infected in mouse peritoneal macrophages assessed as endocytic index after 4 day; format: functional, organism-based; conditions: 96 h; method in brief: as §2
Trypanosoma cruzi [13] = test: Antitrypanosomal activity against Trypanosoma cruzi infected in mouse assessed as decrease in mortality rate at 100 mg/kg, po after 6 days post infection; format: functional, organism-based; parameters: dose 100 mg/kg
Method in brief: (§7)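 Male Swiss mice, 8–10 per group, infected i.p. with 10^4 bloodstream trypomastigotes. From dpi 6, mice received 10 consecutive daily gavage doses of 100 mg/kg in water with 10% Tween-80. Parasitemia was read daily on dpi 6–21 by the Pizzi-Brener method. Mortality was noted daily, and %CM at 40 dpi and M50 were calculated.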

Mus musculus [14] = test: Toxicity in mouse assessed as GOT level in blood at 400 mg/kg, po after 4 days; format: organism-based; parameters: dose 400 mg/kg, route oral; conditions: in vivo, 96 h; method in brief: as §4
Trypanosoma cruzi [15] = test: Antitrypanosomal activity against Trypanosoma cruzi infected in mouse assessed as decrease in parasitemia in blood at 100 mg/kg, po after 6 days post infection; format: functional; method in brief: as §7
Trypanosoma cruzi [16] = test: Antitrypanosomal activity against Trypanosoma cruzi amastigotes infected in mouse peritoneal macrophages assessed as inhibition of infection after 2 day; format: functional, organism-based; conditions: 48 h; method in brief: as §2
Trypanosoma cruzi [17] = test: Antitrypanosomal activity against Trypanosoma cruzi amastigotes infected in mouse peritoneal macrophages assessed as inhibition of infection after 3 day; format: functional, organism-based; conditions: 72 h; method in brief: as §2
Mus musculus [18] = test: Toxicity in mouse assessed as body weight at 400 mg/kg, po after 4 days; format: organism-based; parameters: dose 400 mg/kg, route oral; conditions: in vivo, 96 h; method in brief: as §4
Mus musculus [19] = test: Toxicity in mouse assessed as urea level in blood at 400 mg/kg, po after 4 days; format: organism-based; parameters: dose 400 mg/kg, route oral; conditions: in vivo, 96 h; method in brief: as §4
[20] = Selectivity index, ratio of LC50 for mouse peritoneal macrophages to IC50 for inhibition of Trypanosoma cruzi amastigotes
Method in brief: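 SI = LC50/IC50 in peritoneal macrophages. LC50 came from the 2-day MTT assay on uninfected macrophages. Cells were Bouin-fixed and Giemsa-stained, and endocytic index (parasites/100 cells) was counted. Three independent experiments.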

Trypanosoma cruzi [21] = test: Antitrypanosomal activity against Trypanosoma cruzi amastigotes infected in mouse peritoneal macrophages assessed as endocytic index after 2 day; format: functional, organism-based; conditions: 48 h; method in brief: as §2
[22] = Cytotoxicity against Swiss mouse peritoneal macrophages after 48 hrs by MTT assay; format: cell-based, Peritoneal macrophage cell; conditions: read-out: LC50; method in brief: as §6
Trypanosoma cruzi [23] = test: Antitrypanosomal activity against Trypanosoma cruzi trypomastigotes assessed as shrinkage of cell surface and body at 11.6 uM after 24 hrs by scanning electron microscopy; format: functional, organism-based; method in brief: as §3
Trypanosoma cruzi [24] = test: Antitrypanosomal activity against Trypanosoma cruzi trypomastigotes assessed as alteration in flagellar structure with membrane expansion at […] after 24 hrs by Transmission electron microscopy; format: functional, organism-based
Trypanosoma cruzi [25] = test: Antitrypanosomal activity against Trypanosoma cruzi trypomastigotes assessed as alteration in nuclear envelop dilation at […] after 24 hrs by Transmission electron microscopy; format: functional, organism-based
Mus musculus [26] = test: Toxicity in mouse assessed as GPT level in blood at 100 mg/kg, po after 4 days; format: organism-based; parameters: dose 100 mg/kg, route oral; conditions: in vivo, 96 h; method in brief: as §4
Trypanosoma cruzi [27] = test: Antitrypanosomal activity against Trypanosoma cruzi amastigotes infected in mouse embryo heart muscle cells assessed as inhibition of infection after 24 hrs; format: functional, organism-based; method in brief: as §5
Trypanosoma cruzi [28] = test: Antitrypanosomal activity against Trypanosoma cruzi Y infected in mouse assessed as decrease in mouse mortality at 200 mg/kg, po after 16 days post infection; format: functional; parameters: scale not given: the % may be the effect or the level left
Method in brief: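 Male albino Swiss mice (6 to 8 weeks, 18 to 20 g), 8 to 10 per group, infected i.p. with 10^4 Y-strain bloodstream trypomastigotes. […] Parasitemia checked daily by Pizzi-Brener method; mortality noted daily to 40 dpi, cumulative mortality and M50 calculated.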

Trypanosoma cruzi [29] = test: Antitrypanosomal activity against Trypanosoma cruzi amastigotes infected in mouse embryo heart muscle cells assessed as inhibition of infection; format: functional, organism-based; conditions: TDE = time-dependent effect; method in brief: as §5
Mus musculus [30] = test: Toxicity in mouse assessed as GOT level in blood at 100 mg/kg, po after 4 days; format: organism-based; parameters: dose 100 mg/kg, route oral; conditions: in vivo, 96 h; method in brief: as §4
[31] = Selectivity index, ratio of LC50 for mouse HMC to IC50 for inhibition of Trypanosoma cruzi amastigotes
Trypanosoma cruzi [32] = test: Antitrypanosomal activity against Trypanosoma cruzi trypomastigotes assessed as alteration in autophagosome-like structure formation at […] after 24 hrs by Transmission electron microscopy; format: functional, organism-based
Trypanosoma cruzi [33] = test: Antitrypanosomal activity against Trypanosoma cruzi trypomastigotes assessed as parasite body rounding at […] after 24 hrs by scanning electron microscopy; format: functional, organism-based
Trypanosoma cruzi [34] = test: Antitrypanosomal activity against Trypanosoma cruzi amastigotes infected in mouse embryo heart muscle cells assessed as endocytic index; format: functional, organism-based; method in brief: as §5
Mus musculus [35] = test: Toxicity in mouse assessed as urea level in blood at 100 mg/kg, po after 4 days; format: organism-based; parameters: dose 100 mg/kg, route oral; conditions: in vivo, 96 h; method in brief: as §4

| Compound | Activity (Trypanosoma cruzi [1]) | Activity (Trypanosoma cruzi [2]) | Activity (Trypanosoma cruzi [3]) | IC50 (Trypanosoma cruzi [4]) [nM] | Activity (Mus musculus [6]) [U/L] | IC50 (Trypanosoma cruzi [7]) [nM] | IC50 (Trypanosoma cruzi [9]) [nM] | CC50 at 48 h [10] [nM] | IC50 (Trypanosoma cruzi [11]) [nM] | IC50 (Trypanosoma cruzi [12]) [nM] | Activity (Trypanosoma cruzi [13]) | Activity (Mus musculus [14]) [U/L] | IC50 (Trypanosoma cruzi [16]) [nM] | IC50 (Trypanosoma cruzi [17]) [nM] | Activity (Mus musculus [18]) [g] | Activity (Mus musculus [19]) [mg/dL] | Ratio LC50/IC50 [20] | IC50 (Trypanosoma cruzi [21]) [nM] | CC50 at 48 h [22] [nM] | also measured |
| --- | --- | --- | --- | --- | --- | --- | --- | --- | --- | --- | --- | --- | --- | --- | --- | --- | --- | --- | --- | --- |
| COc1ccc(/C=N\Nc2nnc(-c3ncc([N+](=O)[O-])n3C)s2)cc1O | inactive | inactive | – | – | – | – | – | – | – | – | – | – | – | – | – | – | – | – | – | – |
| Cn1c([N+](=O)[O-])cnc1-c1nnc(N/N=C\c2ccc(O)cc2)s1 | 50% | Active | Active | 1700 | 24.4 | 5000 | 7100 | > 240000 | 3200 | 1300 | inactive | 76.6 | 6000 | 6200 | 25.5 | 58.6 | >41 | 2900 | > 100000 | Activity (Trypanosoma cruzi [5]): Active; Activity (Trypanosoma cruzi [8]): inactive; inhibition in vivo at 100 mg/kg (Trypanosoma cruzi [15]; 144 h): 46%; Activity (Trypanosoma cruzi [23]): Active |
| Cn1c([N+](=O)[O-])cnc1-c1nnc(N/N=C\c2ccc(Cl)cc2)s1 | inactive | inactive | – | – | – | – | – | – | – | – | – | – | – | – | – | – | – | – | – | – |
| Cn1c([N+](=O)[O-])cnc1-c1nnc(N/N=C\c2ccc(O)c(O)c2)s1 [BRAZILIZONE A] | inactive | inactive | inactive | 1700 | 22.7 | 2000 | 2100 | > 240000 | 1400 | 1900 | inactive | 62.4 | 4400 | 2600 | 25.8 | 51.6 | >27 | 2200 | > 60000 | Activity (Trypanosoma cruzi [24]): Active; Activity (Trypanosoma cruzi [25]): Active; Activity (Mus musculus [26]): Non-toxic; Activity (Trypanosoma cruzi [27]): Dose-dependent effect; Activity (Trypanosoma cruzi [28]): 50%; Activity (Trypanosoma cruzi [29]): tde; Activity (Mus musculus [30]): Non-toxic; fold change (FC) [31]: > 32; Activity (Trypanosoma cruzi [32]): Active; Activity (Trypanosoma cruzi [15]): inactive; Activity (Trypanosoma cruzi [33]): Active; IC50 (Trypanosoma cruzi [34]): 7600 nM; Activity (Mus musculus [35]): Non-toxic |
